Results reported in ChEMBL document CHEMBL4477209, “Indole-2-carboxamide-based MmpL3 Inhibitors Show Exceptional Antitubercular Activity in an Animal Model of Tuberculosis Infection” (J Med Chem, 2016).
≈ marks a conversion by molar mass, not a printed value. Calls of active or inactive are those of the source. No cut-off for these calls is given here.

What was measured:
[1] = biological target: Voltage-gated inwardly rectifying potassium channel KCNH2 (Homo sapiens, UniProt Q12809); assay: Inhibition of human ERG
Voltage-gated inwardly rectifying potassium channel KCNH2, sequence (Q12809 whole entry): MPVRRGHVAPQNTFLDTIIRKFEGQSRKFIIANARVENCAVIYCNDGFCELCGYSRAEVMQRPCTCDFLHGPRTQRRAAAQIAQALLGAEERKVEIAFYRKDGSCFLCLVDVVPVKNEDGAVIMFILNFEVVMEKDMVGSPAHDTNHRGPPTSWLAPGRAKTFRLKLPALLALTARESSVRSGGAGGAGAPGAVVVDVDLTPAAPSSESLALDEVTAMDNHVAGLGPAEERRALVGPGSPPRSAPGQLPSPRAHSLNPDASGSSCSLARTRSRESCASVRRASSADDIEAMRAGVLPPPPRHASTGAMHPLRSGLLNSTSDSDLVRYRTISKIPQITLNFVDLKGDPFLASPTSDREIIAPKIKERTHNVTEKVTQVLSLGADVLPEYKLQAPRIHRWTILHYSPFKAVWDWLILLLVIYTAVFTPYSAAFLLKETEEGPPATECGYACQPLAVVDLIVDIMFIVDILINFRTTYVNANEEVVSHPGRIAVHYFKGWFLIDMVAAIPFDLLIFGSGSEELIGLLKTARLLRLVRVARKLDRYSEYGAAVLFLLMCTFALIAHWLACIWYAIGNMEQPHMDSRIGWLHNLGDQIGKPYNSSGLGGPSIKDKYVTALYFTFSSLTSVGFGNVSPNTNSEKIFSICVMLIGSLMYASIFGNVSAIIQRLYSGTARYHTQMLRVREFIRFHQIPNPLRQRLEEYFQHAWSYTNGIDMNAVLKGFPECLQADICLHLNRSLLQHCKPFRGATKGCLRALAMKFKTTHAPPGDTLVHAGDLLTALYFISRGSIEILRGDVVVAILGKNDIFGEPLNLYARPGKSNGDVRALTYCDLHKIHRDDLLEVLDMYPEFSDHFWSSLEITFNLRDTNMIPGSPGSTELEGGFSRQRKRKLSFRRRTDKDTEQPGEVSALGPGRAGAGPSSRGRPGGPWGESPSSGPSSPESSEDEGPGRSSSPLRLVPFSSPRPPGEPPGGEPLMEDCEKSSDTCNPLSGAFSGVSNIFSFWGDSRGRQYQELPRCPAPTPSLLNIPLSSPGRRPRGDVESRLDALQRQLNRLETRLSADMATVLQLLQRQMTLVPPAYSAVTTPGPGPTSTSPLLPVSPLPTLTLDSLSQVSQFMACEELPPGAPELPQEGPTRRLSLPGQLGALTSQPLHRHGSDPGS

[2] = test system: Mycobacterium tuberculosis; assay: Inhibition of MmpL3 in clinical isolates of drug sensitive Mycobacterium tuberculosis V4207 after 7 to 14 days by alamar blue assay
Cytochrome P450 3A4 = Cytochrome P450 3A4 (Homo sapiens, UniProt P08684); assay: Inhibition of CYP3A4 (unknown origin); format: ADME
Cytochrome P450 3A4, sequence (P08684 whole entry): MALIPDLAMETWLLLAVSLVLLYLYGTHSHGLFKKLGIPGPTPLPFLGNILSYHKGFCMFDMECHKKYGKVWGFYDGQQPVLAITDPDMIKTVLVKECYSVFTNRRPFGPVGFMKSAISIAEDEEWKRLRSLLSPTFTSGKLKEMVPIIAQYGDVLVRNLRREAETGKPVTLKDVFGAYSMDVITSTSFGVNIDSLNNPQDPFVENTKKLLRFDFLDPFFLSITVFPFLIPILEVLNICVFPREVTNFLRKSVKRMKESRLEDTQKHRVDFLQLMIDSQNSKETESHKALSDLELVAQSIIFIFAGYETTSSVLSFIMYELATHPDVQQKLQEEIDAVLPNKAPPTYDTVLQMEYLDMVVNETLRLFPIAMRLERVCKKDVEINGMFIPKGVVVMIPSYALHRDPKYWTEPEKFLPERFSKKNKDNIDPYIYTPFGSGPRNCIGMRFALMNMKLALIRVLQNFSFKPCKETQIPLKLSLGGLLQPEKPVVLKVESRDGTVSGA

[3] = AUMClast in BALB/c mouse lung at 100 mg/kg administered via oral gavage after 0.25 to 24 hrs by LC-MS analysis; format: ADME, organism-based; conditions: in vivo
Method in brief: (§1)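 Female BALB/c mice (20 g), single oral gavage dose of 100 mg/kg. Cardiac blood and lungs taken at 0, 0.25, 0.5, 1, 2, 4, 8 and 24 h (n = 3 per time point). Plasma separated by centrifugation; lungs bead-beaten in water and supernatant recovered. Drug quantified by LC-MS/MS against an indole-2-carboxamide internal standard. Parameters derived by noncompartmental analysis.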

[4] = AUClast in BALB/c mouse lung at 100 mg/kg administered via oral gavage after 0.25 to 24 hrs by LC-MS analysis; format: ADME, organism-based; conditions: in vivo; method in brief: as §1
Vero = assay: Cytotoxicity against african green monkey Vero cells; format: cell-based; conditions: Chlorocebus sabaeus
[5] = test system: Mycobacterium tuberculosis; assay: Antimycobacterial activity against Mycobacterium tuberculosis H37Rv grown on serum isolated from 100 mg/kg, po treated BALB/c mouse for 30 to 120 mins assessed as reduction in bacterial growth followed by bacterial addition incubated for 7 days by alamar blue reagent based serum inhibition titration assay; format: functional, organism-based
Method in brief: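 Six-week-old female BALB/c mice (20 g) given one oral dose as suspension in 0.5% CMC in water; isoniazid 10 mg/kg as positive control, vehicle as negative. Serum collected at 30, 60 and 120 min, pooled from three mice per time point, 2-fold serially diluted. 10^4 CFU H37Rv added per well, 7 days at 37 °C. alamarBlue added for 16−18 h, fluorescence read at Ex544/Em590 and plotted against serum titration.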

[6] = biological target: T1, Aryl hydrocarbon receptor (Homo sapiens, UniProt P35869); assay: Transactivation of AhR (unknown origin) assessed as upregulation of CYP1A2 at 3 to 8 microg/ml; format: ADME
T1 sequence (P35869 whole entry): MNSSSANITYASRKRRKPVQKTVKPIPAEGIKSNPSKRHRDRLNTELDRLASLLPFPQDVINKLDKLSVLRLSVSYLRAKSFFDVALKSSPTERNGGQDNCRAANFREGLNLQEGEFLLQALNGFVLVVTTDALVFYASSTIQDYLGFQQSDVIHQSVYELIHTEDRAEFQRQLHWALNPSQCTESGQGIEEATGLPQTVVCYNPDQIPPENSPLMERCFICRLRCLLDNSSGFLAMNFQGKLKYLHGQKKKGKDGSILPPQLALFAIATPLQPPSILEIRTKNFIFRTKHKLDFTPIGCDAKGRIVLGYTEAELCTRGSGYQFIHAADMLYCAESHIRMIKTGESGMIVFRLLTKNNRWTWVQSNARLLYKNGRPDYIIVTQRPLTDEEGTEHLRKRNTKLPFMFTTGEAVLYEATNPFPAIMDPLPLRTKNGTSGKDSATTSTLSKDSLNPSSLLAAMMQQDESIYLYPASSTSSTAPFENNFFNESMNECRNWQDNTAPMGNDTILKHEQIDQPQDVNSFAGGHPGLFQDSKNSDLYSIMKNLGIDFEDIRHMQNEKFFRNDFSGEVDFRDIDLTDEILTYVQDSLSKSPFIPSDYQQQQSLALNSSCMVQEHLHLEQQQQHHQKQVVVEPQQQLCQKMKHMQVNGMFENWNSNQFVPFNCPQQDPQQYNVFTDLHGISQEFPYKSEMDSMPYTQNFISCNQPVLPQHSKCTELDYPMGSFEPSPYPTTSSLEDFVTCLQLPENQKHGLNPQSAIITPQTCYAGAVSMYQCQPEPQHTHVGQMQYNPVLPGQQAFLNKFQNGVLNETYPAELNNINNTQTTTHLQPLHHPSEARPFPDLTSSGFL
Method in brief: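 Nuclear receptor reporter-gene induction assay, with reporters coupled to PXR, CAR or AhR. Compound was tested at 0.1–1, 3 and 8 μg/mL. Positive controls were rifampin for PXR, CITCO for CAR and 3-methylcholanthrene for AhR.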

[7] = Mutagenicity in Salmonella typhimurium TA98 assessed as increase in ratio of revertant colonies at 500 microg/plate in presence of S9 liver fraction relative to control; format: toxicity, subcellular; conditions: salmonella enterica subsp. enterica serovar typhimurium
Method in brief: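 Bacterial reverse mutation test in S. typhimurium TA98 with S9 liver fraction, at 500 and 5000 μg/plate. Revertant colony count expressed as a ratio to the DMSO solvent control; 2-aminoanthracene as positive control.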

[8] = AUMClast in BALB/c mouse plasma at 100 mg/kg administered via oral gavage after 0.25 to 24 hrs by LC-MS analysis; format: ADME, organism-based; conditions: in vivo; method in brief: as §1
[9] = test system: Mycobacterium tuberculosis; assay: Antimycobacterial activity against Mycobacterium tuberculosis H37Rv assessed as growth inhibition at 0.5 times MIC after 7 to 14 days in presence of 0.0313 times MIC of rifampin by alamar blue assay based Bliss synergy model analysis; format: functional
Method in brief: (§2)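 Checkerboard of 2-fold dilutions, 4.0 to 0.0313 × MIC of each drug combined with rifampin. M. tuberculosis H37Rv at 1 × 10^4 CFU per well in 200 μL. Single-drug, blank and full-growth controls included. alamarBlue read-out, percent inhibition calculated. Bliss independence applied to wells below 1 × MIC; Δfaxy > 0 taken as synergy, < 0 as antagonism.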

[10] = AUClast in BALB/c mouse plasma at 100 mg/kg administered via oral gavage after 0.25 to 24 hrs by LC-MS analysis; format: ADME, organism-based; design: dose 100 mg/kg, time 0.25-24 hr, route oral; method in brief: as §1
[11] = test system: Mycobacterium tuberculosis; assay: Antimycobacterial activity against Mycobacterium tuberculosis H37Rv assessed as growth inhibition at 0.25 times MIC after 7 to 14 days in presence of 0.25 times MIC of rifampin by alamar blue assay based by Bliss synergy model analysis; format: functional; method in brief: as §2
[12] = Tmax in BALB/c mouse lung at 100 mg/kg administered via oral gavage after 0.25 to 24 hrs by LC-MS analysis; format: ADME, organism-based
Method in brief: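 Female BALB/c mice (20 g) got a single 100 mg/kg oral gavage dose. Three animals were sacrificed per time point at 0, 0.25, 0.5, 1, 2, 4, 8 and 24 h. Cardiac blood was spun at 12 000g, 4 °C for plasma. Lungs were bead-beaten in water and the supernatant taken. Both matrices were quantified by LC-MS/MS with an indole-2-carboxamide internal standard. Parameters came from noncompartmental analysis.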

[13] = test system: Mycobacterium tuberculosis H37Rv; assay: Inhibition of MmpL3 in clinical isolates of drug sensitive Mycobacterium tuberculosis H37Rv after 7 to 14 days by alamar blue assay
[14] = Mutagenicity in Salmonella typhimurium TA1535; format: toxicity; conditions: salmonella enterica subsp. enterica serovar typhimurium
[15] = Permeability across apical to basolateral side in human Caco2 cells; format: ADME, cell-based; conditions: Caco-2, read-out: permeability
[16] = test system: Mycobacterium tuberculosis; assay: Antimycobacterial activity against Mycobacterium tuberculosis H37Rv infected in BALB/c mouse model assessed as bacterial growth inhibition in lungs at 100 mg/kg administered daily via oral gavage for 5 days per week measured after 28 days post dosage co-treated with 10 mg/kg of rifampin by Bliss synergy model based analysis; format: functional, organism-based
Method in brief: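 Female BALB/c mice, 4-6 weeks old, aerosol-infected with H37Rv, day 1 implantation 3.4-log CFU per lung. Treatment from day 14: 100 mg/kg plus rifampin 10 mg/kg by oral gavage, doses at least 1 h apart, daily 5 days/week. Single-drug arms and untreated infected controls included, four mice per group. Lung CFU counted at day 28 of treatment on 7H11 selective agar.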

C[C@@H]1[C@H]2C[C@@H](C[C@H]1NC(=O)c1cc3c(F)cc(F)cc3[nH]1)C2(C)C
IC50 [1]: > 30 µM | MIC [2]: 23 µM (≈ 7.65 µg/mL) | inhibition (INH) (Cytochrome P450 3A4): -6.7% | AUMClast [3]: 433 hr2.ug/g | AUClast [4]: 51 µg·h/g | IC50 (Vero): ≥ 192 µM | Activity [5]: Active | Activity [6]: Active | fold change (FC) [7]: 2.5 | AUMClast [8]: 137 hr.hr.ug/ml | growth inhibition (GI) [9]: 99.2% | AUC(0-t) [10]: 18900 ng·h/mL | growth inhibition (GI) [11]: 99.4% | Tmax [12]: 4 h | MIC90 [13]: 0.012 µM (≈ 0.00399 µg/mL) | Activity [14]: Non-Toxic | Papp A→B [15]: 0.19 ×10⁻⁶ cm/s | Activity [16]: Active
